From ChEMBL document CHEMBL1151697, “Synthesis and structure-activity relationships for biphenyl H3 receptor antagonists with moderate anti-cholinesterase activity” (Bioorg Med Chem, 2008)
Activity calls are given as the source filed them. No cut-off for these calls is given here.

Columns and labels:
Histamine H3 receptor [1] = molecular target: T1, Histamine H3 receptor (Homo sapiens, UniProt Q9Y5N1); test: Antagonist activity at human histamine H3 receptor expressed in SK-N-MC cells by CRE-mediated beta-galactosidase reporter gene assay administered 10 mins before (R)-alpha-methylhistamine challenge after 6 hrs; assay type: functional, cell-based
T1 sequence (Q9Y5N1 whole entry): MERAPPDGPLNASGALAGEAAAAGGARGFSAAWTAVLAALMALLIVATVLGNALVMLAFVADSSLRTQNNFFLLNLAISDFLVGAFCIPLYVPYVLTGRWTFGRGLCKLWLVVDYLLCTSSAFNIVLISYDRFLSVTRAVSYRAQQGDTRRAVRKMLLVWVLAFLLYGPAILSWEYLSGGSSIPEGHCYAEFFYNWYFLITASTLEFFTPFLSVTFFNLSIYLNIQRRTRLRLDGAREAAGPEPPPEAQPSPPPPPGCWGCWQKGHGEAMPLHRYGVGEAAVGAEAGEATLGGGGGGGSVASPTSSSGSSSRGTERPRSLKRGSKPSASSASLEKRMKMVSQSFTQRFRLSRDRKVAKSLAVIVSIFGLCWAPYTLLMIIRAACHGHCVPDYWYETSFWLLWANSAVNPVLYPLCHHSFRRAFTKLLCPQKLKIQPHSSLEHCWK
Procedure, shortened: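 SK-N-MC cells stably carrying human H3 and a β-galactosidase reporter. Compound added to medium, forskolin 5 min later, then (R)-α-methylhistamine 10 min after compound; 6 h at 37 °C. Cells lysed in phosphate assay buffer (pH 8) with 0.5% Triton and 40 mM β-mercaptoethanol; β-galactosidase read at 570 nm. Means of 4–6 experiments.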

Histamine H3 receptor [2] = molecular target: T1, Histamine H3 receptor; test: Displacement of [3H]RAMHA from human histamine H3 receptor expressed in SK-N-MC cells; assay type: cell-based
Procedure, shortened: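 SK-N-MC membranes bearing human H3 incubated 60 min at room temperature with 0.5 nM [3H]-(R)-α-methylhistamine and competitor (0.01 nM to 10 µM). Rapid filtration, two washes in ice-cold 50 mM Tris–HCl/5 mM EDTA. Nonspecific binding with 10 µM histamine. pKi via Cheng–Prusoff; means of 4–6 experiments.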

Histamine H3 receptor [3] = molecular target: Histamine H3 receptor (Rattus norvegicus, UniProt Q9QYN8); test: Displacement of [3H]RAMHA from histamine H3 receptor in Wistar rat brain membrane; assay type: cell membranes
Sequence of Histamine H3 receptor (Rattus norvegicus, UniProt Q9QYN8) (Q9QYN8 whole entry): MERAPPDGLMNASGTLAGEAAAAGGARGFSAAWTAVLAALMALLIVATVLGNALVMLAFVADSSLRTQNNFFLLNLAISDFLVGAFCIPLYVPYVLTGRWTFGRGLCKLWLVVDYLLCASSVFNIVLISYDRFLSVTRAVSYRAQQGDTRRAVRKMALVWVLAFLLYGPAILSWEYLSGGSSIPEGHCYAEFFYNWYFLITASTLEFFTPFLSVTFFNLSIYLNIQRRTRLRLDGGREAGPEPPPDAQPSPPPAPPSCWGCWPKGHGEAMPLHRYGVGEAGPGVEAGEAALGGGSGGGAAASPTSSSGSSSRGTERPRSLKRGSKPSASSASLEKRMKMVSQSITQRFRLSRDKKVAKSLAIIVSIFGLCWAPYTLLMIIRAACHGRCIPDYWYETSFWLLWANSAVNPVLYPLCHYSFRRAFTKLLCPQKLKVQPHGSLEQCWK
Procedure, shortened: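 Membranes from male Wistar rat brain (150–200 g) incubated 45 min with 0.5 nM [3H]RAMHA and compound (0.03 nM to 10 µM) in 50 mM Tris–HCl pH 7.4, 50 mM NaCl, 0.5 mM EDTA. Vacuum filtration, two ice-cold buffer rinses. Nonspecific binding set with 10 µM thioperamide. pKi by Cheng–Prusoff.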

SK-N-MC [4] = test: Cytotoxicity against human SK-N-MC cells at 1 uM after 6 hrs by MTT test; assay type: functional, cell-based
Procedure, shortened: (§1)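 MTT viability test: SK-N-MC cells held 6 h with compound (1–10 µM) or vehicle. MTT (5 mg/ml stock) added for 3 h, cells washed in PBS, formazan dissolved in 0.1 N HCl in isopropanol, absorbance read at 570 nm. Viability given relative to control.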

SK-N-MC [5] = test: Cytotoxicity against human SK-N-MC cells at 10 uM after 6 hrs by MTT test; assay type: functional, cell-based; procedure, shortened: as §1
[6] = molecular target: T2, Acetylcholinesterase (Rattus norvegicus) (UniProt P37136); test: Inhibition of acetylcholinesterase in Wistar rat brain homogenate at upto 1 to 100 uM by Ellman's method; assay type: tissue-based
T2 sequence (whole entry): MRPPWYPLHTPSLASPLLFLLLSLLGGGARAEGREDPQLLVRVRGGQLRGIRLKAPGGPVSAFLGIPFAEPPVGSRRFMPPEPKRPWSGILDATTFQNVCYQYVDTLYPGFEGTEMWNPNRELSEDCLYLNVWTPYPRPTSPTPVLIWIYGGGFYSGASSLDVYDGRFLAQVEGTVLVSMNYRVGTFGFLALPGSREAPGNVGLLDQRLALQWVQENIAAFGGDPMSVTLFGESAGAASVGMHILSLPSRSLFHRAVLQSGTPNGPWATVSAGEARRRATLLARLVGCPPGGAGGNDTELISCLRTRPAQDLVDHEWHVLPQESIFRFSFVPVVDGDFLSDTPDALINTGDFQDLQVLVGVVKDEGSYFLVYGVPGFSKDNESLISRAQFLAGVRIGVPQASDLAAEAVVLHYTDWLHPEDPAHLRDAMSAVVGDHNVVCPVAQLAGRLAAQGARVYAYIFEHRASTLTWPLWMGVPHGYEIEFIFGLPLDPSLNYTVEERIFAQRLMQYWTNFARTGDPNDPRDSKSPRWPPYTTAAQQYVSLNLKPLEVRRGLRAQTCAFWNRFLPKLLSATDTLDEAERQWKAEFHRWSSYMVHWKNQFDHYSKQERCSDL
Procedure, shortened: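 Male Wistar rat (150–200 g) brain homogenate in 0.1 M phosphate buffer (pH 8.0) with DTNB (5 mM) and compound at 1–100 µM. Reaction started at 37 °C by adding acetylthiocholine (75 mM solution) and stopped after 15 min with 4% formalin. 5-Thio-2-nitrobenzoate absorbance at 412 nm. Percent inhibition versus control; reported as pIC50.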

Acetylcholinesterase = molecular target: T3, Acetylcholinesterase (Rattus norvegicus, UniProt P37136); test: Inhibition of acetylcholinesterase in Wistar rat brain homogenate by Ellman's method; assay type: tissue-based
T3 sequence (P37136 whole entry): T2 sequence (whole entry)

[7] = molecular target: Histamine H2 receptor (Cavia porcellus) (UniProt P47747); test: Antagonist activity at histamine H2 receptor in guinea pig atrium assessed as changes in rate of spontaneous beat at upto 10 uM; assay type: functional, tissue-based; conditions: Cardiac atrium
Sequence of Histamine H2 receptor (Cavia porcellus) (P47747 whole entry): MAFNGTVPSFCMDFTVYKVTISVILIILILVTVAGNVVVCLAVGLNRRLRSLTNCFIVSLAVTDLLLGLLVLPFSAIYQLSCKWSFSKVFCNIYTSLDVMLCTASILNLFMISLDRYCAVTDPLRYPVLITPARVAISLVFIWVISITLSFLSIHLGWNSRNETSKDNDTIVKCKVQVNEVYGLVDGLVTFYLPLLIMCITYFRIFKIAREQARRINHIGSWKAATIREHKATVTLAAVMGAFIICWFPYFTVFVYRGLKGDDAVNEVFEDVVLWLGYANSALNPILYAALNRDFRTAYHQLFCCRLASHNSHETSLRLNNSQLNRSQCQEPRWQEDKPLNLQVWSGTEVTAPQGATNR
Procedure, shortened: (§2)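 Guinea-pig atria (H2) in Ringer–Locke at 31 °C (mM: NaCl 154.0, KCl 5.6, CaCl2 1.08, NaHCO3 5.95, glucose 11.1), gassed 95% O2–5% CO2. Spontaneous beating rate recorded by cardiotachograph. Cumulative dimaprit curves (0.1–100 µM) run without and with compound up to 10 µM. Affinity given as pKB by Furchgott, or as pD2′ by Van Rossum if non-surmountable.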

[8] = molecular target: Histamine H1 receptor (Cavia porcellus) (UniProt P31389); test: Antagonist activity at histamine H1 receptor in guinea pig terminal ileum; assay type: functional, tissue-based
Sequence of Histamine H1 receptor (Cavia porcellus) (P31389 whole entry): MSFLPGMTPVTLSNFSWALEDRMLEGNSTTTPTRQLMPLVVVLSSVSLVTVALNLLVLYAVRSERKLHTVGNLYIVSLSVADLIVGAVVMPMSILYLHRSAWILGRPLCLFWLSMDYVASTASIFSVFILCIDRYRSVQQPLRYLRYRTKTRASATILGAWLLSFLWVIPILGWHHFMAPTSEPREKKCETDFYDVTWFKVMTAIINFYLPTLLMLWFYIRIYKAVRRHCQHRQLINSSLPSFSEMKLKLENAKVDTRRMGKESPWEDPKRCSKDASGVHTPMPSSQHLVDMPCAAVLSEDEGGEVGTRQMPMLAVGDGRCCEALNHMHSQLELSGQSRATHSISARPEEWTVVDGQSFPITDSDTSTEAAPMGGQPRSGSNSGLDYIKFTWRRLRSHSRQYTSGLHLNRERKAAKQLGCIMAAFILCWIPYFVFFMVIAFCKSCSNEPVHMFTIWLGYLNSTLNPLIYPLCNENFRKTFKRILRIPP
Procedure, shortened: (§3)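 Guinea-pig (250–350 g) terminal ileum (H1) suspended isometrically in Krebs–Henseleit at 37 °C, aerated 95% O2–5% CO2. Cumulative histamine curves (1 nM to 1 µM) run without and with compound up to 10 µM. pKB (apparent pA2) from Furchgott's equation; pD2′ from Van Rossum's equation when antagonism was non-surmountable.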

[9] = molecular target: Histamine H3 receptor (Cavia porcellus) (UniProt Q9JI35); test: Antagonist activity at histamine H3 receptor in electrically-stimulated guinea pig ileum assessed as inhibition of (R)-alpha-methylhistamine-induced twitch contraction in presence of 1 uM mepyramine; assay type: functional, tissue-based
Sequence of Histamine H3 receptor (Cavia porcellus) (Q9JI35 whole entry): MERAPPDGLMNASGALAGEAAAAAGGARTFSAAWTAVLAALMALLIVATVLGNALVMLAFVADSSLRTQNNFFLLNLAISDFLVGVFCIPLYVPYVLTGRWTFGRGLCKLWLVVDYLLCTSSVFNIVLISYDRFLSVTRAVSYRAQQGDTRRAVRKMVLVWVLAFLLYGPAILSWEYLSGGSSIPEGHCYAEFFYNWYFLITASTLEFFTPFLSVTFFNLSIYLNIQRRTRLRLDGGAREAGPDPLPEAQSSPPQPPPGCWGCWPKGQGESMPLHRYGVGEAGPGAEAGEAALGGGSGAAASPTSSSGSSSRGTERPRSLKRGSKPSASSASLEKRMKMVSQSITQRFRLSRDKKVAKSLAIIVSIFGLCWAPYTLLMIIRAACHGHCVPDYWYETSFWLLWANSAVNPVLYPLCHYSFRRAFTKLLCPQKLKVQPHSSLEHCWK
Procedure, shortened: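 Guinea-pig ileum, electrically stimulated (0.1 Hz, 1 ms, submaximal voltage). Twitch inhibition by cumulative (R)-α-methylhistamine (1 nM to 1 µM) with 1 µM mepyramine present. Compounds tested at 1 nM to 30 µM. Potency as pKB from Furchgott's equation, or as pD2′ (Van Rossum) for non-surmountable antagonism.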

Histamine H4 receptor = Histamine H4 receptor (Homo sapiens, UniProt Q9H3N8); test: Displacement of [3H]histamine from human histamine H4 receptor expressed in SK-N-MC cells at upto 10 uM
Sequence of Histamine H4 receptor (Q9H3N8 whole entry): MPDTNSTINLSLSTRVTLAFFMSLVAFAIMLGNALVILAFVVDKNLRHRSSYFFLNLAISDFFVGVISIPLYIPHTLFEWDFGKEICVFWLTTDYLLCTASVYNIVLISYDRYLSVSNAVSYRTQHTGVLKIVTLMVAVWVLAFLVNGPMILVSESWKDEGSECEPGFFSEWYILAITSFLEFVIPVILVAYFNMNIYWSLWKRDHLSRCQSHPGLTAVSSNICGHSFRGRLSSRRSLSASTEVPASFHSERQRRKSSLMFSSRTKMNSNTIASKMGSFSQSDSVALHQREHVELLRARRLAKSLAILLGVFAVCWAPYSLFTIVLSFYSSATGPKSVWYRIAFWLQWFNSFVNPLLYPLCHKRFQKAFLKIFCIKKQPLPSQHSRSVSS

[10] = molecular target: T2, Acetylcholinesterase (Rattus norvegicus); test: Inhibition of acetylcholinesterase in Wistar rat brain homogenate at upto 10 uM by Ellman's method; assay type: tissue-based
[11] = molecular target: Histamine H1 receptor (Cavia porcellus) (UniProt P31389); test: Antagonist activity at histamine H1 receptor in guinea pig terminal ileum at upto 10 uM; assay type: functional, tissue-based; procedure, shortened: as §3
[12] = molecular target: Histamine H2 receptor (Cavia porcellus) (UniProt P47747); test: Antagonist activity at histamine H2 receptor in guinea pig atrium assessed as changes in rate of spontaneous beat at upto 1 uM; assay type: functional, tissue-based; conditions: Cardiac atrium; procedure, shortened: as §2

Row | SMILES | pKb (Histamine H3 receptor [1]) | Ki (Histamine H3 receptor [2]) | Ki (Histamine H3 receptor [3]) | Activity (SK-N-MC [4]) | Activity (SK-N-MC [5]) | inhibition [6] | IC50 (Acetylcholinesterase) | Activity [7] | pKb [8] | pKb [9] | Activity (Histamine H4 receptor) | Activity [10] | Activity [11] | Activity [12] | pD2 [8]
1 | CN(Cc1ccc(-c2ccc(CN3CCCCC3)cc2)cc1)C1CCCCC1 | 9.19 | 2.75 nM | 7.41 nM | Not toxic | Not toxic | 93% | 1.38 µM | inactive | 5.56 | 8.46 | inactive | – | – | – | –
2 | CN(C)CCc1ccc(-c2ccc(CCN(C)C)cc2)cc1 | 8.06 | 5.13 nM | 19.5 nM | – | – | – | – | inactive | – | 8.04 | inactive | inactive | inactive | – | –
3 | c1cc(-c2ccc(CN3CCCCC3)cc2)ccc1CNC1CCCCC1 | 8.03 | – | – | Not toxic | Not toxic | 73% | 5.75 µM | – | – | 7.59 | inactive | – | inactive | inactive | –
4 | CCN(CC)Cc1ccc(-c2ccc(CN(CC)CC)cc2)cc1 | 8.96 | 2.82 nM | 2.4 nM | Not toxic | Not toxic | – | – | inactive | – | 9.34 | inactive | inactive | inactive | – | –
5 | CCCN(CCC)Cc1ccc(-c2ccc(CN3CCCCC3)cc2)cc1 | 8.18 | 1.74 nM | 3.16 nM | Not toxic | Not toxic | 93% | 1.48 µM | inactive | 5.48 | 9.12 | inactive | – | – | – | –
6 | CCCN(CCC)C(=O)Cc1ccc(-c2ccc(CN3CCCCC3)cc2)cc1 | 8.16 | 8.51 nM | 53.7 nM | Not toxic | Not toxic | 80% | 11.2 µM | – | 5.44 | 8 | inactive | – | – | inactive | –
7 | CCCN(CCC)Cc1ccc(-c2ccc(CCN3CCCCC3)cc2)cc1 | 8.82 | 3.89 nM | 10.7 nM | Not toxic | Not toxic | 80% | 6.76 µM | – | – | 7.98 | inactive | – | inactive | inactive | –
8 | CC(=O)N1CCN(Cc2ccc(-c3ccc(CN4CCCCC4)cc3)cc2)CC1 | 7.86 | – | – | Not toxic | Not toxic | 79% | 11.5 µM | inactive | – | 7.79 | inactive | – | – | – | 4.46
9 | CN(C)Cc1ccc(-c2ccc(CN(C)C)cc2)cc1 | 8.17 | – | – | Not toxic | Not toxic | – | – | inactive | – | 8.46 | inactive | inactive | inactive | – | –
10 | CCCN(CCC)Cc1ccc(-c2ccc(CC(=O)N3CCCCC3)cc2)cc1 | 6.96 | 251 nM | 178 nM | Not toxic | Not toxic | 65% | 10.5 µM | – | 5.44 | 7.24 | inactive | – | – | inactive | –
11 | c1cc(-c2ccc(CN3CCCCC3)cc2)ccc1CCN1CCCCC1 | 9.28 | 2 nM | 8.32 nM | Not toxic | Not toxic | 91% | 1.1 µM | – | – | 8.73 | inactive | – | inactive | inactive | –
12 | CC1CCN(Cc2ccc(-c3ccc(CN4CCCCC4)cc3)cc2)CC1 | 8.64 | 2.4 nM | 5.75 nM | Not toxic | Not toxic | 93% | 1.41 µM | inactive | – | 8.75 | inactive | – | inactive | – | –
13 | c1cc(-c2ccc(CN3CCOCC3)cc2)ccc1CN1CCCCC1 | 7.77 | 19.5 nM | 15.5 nM | Not toxic | Not toxic | – | – | inactive | – | 9.07 | inactive | inactive | inactive | – | –
14 | C(CCCCN1CCCCC1)CCCCN1CCCCC1 | – | 4.47 nM | 15.8 nM | – | – | – | – | – | – | – | – | – | – | – | –
15 | CCN(CC)Cc1ccc(-c2ccc(CN3CCCCC3)cc2)cc1 | 8.9 | 1.95 nM | 2.57 nM | Not toxic | Not toxic | – | – | inactive | – | 9.41 | inactive | inactive | inactive | – | –
16 | c1cc(-c2ccc(CN3CCOCC3)cc2)ccc1CN1CCOCC1 | 7.67 | – | – | Not toxic | Not toxic | – | – | inactive | – | – | inactive | inactive | inactive | – | –
17 | O=C1CCCCN1Cc1ccc(-c2ccc(CN3CCCCC3)cc2)cc1 | 7.46 | – | – | Not toxic | Not toxic | – | – | inactive | – | 7.57 | inactive | inactive | inactive | – | –
18 | CC1CCN(Cc2ccc(-c3ccc(CN4CCC(C)CC4)cc3)cc2)CC1 | 7.68 | – | – | Not toxic | Not toxic | 83% | 3.55 µM | inactive | 5.89 | 7.3 | inactive | – | – | – | –
